Activity calls are given as the source filed them. The calls are words filed in the database; no cut-off is given here.
Key:
HT-29 [1] = experiment: Induction of cell cycle arrest in human HT-29 cells assessed as accumulation of cells at G2/M phase at 4 uM incubated for 24 hrs by RNase/PI staining based flow cytometry analysis (reference value: 23.695 %); format: functional
HT-29 [2] = experiment: Induction of cell cycle arrest in human HT-29 cells assessed as accumulation of cells at subG1 phase at 4 uM incubated for 24 hrs by RNase/PI staining based flow cytometry analysis (reference value: 1.798%); format: functional
HT-29 [3] = experiment: Induction of mitochondrial damage in human HT-29 cells assessed as increase in monomer formation at 4 uM incubated for 24 hrs by JC-1 staining based flow cytometry analysis; format: functional, cell-based
In short: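 HT-29 cells exposed 24 h to test agent at 1, 2 or 4 μM, then stained with JC-1. Flow cytometry scored the % of cells in JC-1 aggregate versus monomer populations. Treated groups were compared with untreated control by two-way ANOVA with Tukey's post hoc test.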

HT-29 [4] = experiment: Induction of apoptosis in human HT29 cells assessed as increase in late apoptotic cells at 4 uM incubated for 24 hrs by annexin V/PI staining based flow cytometry analysis; format: functional, cell-based
In short: (§1)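 Annexin/PI double staining of HT-29 cells after 24 h exposure at 1, 2 or 4 μM. Flow cytometry gated early apoptotic, late apoptotic and necrotic populations, reported as % of cells. Comparison to untreated control used two-way ANOVA followed by Tukey's post hoc analysis.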

HT-29 [5] = experiment: Downregulation of beta-catenin protein expression in human HT-29 cells at 4 uM by immunostaining based confocal microscopic analysis; format: functional, cell-based
[6] = target: Phosphatidylinositol 3-kinase regulatory subunit alpha (Homo sapiens) (UniProt P27986); experiment: Inhibition of PI3K-P85 phosphorylation in human HT-29 cells at 4 uM incubated for 72 hrs by Western blot analysis; format: cell-based
Sequence of Phosphatidylinositol 3-kinase regulatory subunit alpha (Homo sapiens) (P27986 whole entry): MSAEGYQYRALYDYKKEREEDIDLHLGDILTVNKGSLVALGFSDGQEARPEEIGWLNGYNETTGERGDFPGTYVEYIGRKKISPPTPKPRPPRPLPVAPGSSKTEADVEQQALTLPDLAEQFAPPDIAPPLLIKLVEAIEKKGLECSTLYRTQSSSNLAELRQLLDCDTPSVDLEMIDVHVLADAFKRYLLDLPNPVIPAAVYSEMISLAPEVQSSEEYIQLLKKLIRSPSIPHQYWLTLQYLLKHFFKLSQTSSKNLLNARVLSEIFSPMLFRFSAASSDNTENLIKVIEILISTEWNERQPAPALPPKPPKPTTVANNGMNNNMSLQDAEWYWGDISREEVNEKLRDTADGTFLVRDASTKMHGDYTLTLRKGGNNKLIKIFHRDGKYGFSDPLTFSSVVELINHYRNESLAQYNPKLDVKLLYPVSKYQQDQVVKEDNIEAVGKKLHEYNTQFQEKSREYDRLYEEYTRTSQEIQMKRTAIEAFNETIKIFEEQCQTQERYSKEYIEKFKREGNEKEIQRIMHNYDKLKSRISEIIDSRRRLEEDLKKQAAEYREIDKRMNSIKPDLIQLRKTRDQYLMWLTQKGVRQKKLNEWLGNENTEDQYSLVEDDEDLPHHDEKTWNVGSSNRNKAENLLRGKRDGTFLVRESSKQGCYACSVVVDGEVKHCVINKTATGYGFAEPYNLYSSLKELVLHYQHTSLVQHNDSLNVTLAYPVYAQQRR

[7] = target: Glycogen synthase kinase-3 beta (Homo sapiens) (UniProt P49841); experiment: Inhibition of GSK3beta phosphorylation in human HT-29 cells at 4 uM incubated for 72 hrs by Western blot analysis; format: cell-based
Sequence of Glycogen synthase kinase-3 beta (Homo sapiens) (P49841 whole entry, looked up): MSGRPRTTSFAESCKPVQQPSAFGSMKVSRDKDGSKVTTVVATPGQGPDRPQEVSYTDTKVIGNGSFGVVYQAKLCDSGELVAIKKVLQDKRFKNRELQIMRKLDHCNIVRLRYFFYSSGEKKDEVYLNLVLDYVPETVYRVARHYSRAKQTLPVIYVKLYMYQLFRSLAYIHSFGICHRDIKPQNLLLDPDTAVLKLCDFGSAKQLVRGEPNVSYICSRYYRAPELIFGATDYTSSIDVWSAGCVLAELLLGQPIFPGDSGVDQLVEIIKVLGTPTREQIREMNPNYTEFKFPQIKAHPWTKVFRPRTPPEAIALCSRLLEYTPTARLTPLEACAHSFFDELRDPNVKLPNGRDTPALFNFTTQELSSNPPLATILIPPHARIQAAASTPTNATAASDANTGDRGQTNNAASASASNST

HT-29 [8] = experiment: Inhibition of AXIN-1 protein expression in human HT-29 cells at 4 uM incubated for 72 hrs by Western blot analysis; format: functional, cell-based
HT-29 [9] = experiment: Inhibition of phosphorylated PI3K-p85 protein expression in human HT-29 cells at 4 uM incubated for 72 hrs by Western blot analysis; format: functional, cell-based
HT-29 [10] = experiment: Inhibition of PI3K-p85 protein expression in human HT-29 cells at 4 uM incubated for 72 hrs by Western blot analysis; format: functional, cell-based
HT-29 [11] = experiment: Induction of cell cycle arrest in human HT-29 cells assessed as accumulation of cells at S phase at 1 uM incubated for 24 hrs by RNase/PI staining based flow cytometry analysis (reference value: 17.934 %); format: functional
HT-29 [12] = experiment: Induction of cell cycle arrest in human HT-29 cells assessed as accumulation of cells at subG1 phase at 1 uM incubated for 24 hrs by RNase/PI staining based flow cytometry analysis (reference value: 1.798%); format: functional
HT-29 [13] = experiment: Induction of apoptosis in human HT29 cells assessed as increase in late apoptotic cells at 1 uM incubated for 24 hrs by annexin V/PI staining based flow cytometry analysis; format: functional, cell-based; in short: as §1
HT-29 [14] = experiment: Induction of ROS generation in human HT-29 cells at 1 uM by CM-H2DCFDA fluorescent probe based flow cytometry analysis (reference value: 0.528%); format: functional
HT-29 [15] = experiment: Downregulation of beta-catenin protein expression in human HT-29 cells at 1 uM by immunostaining based confocal microscopic analysis; format: functional, cell-based
[16] = target: 182 kDa tankyrase-1-binding protein (Homo sapiens) (UniProt Q9C0C2); experiment: Inhibition of TAB-182 phosphorylation in human HT-29 cells at 1 uM incubated for 72 hrs by Western blot analysis; format: cell-based
Sequence of 182 kDa tankyrase-1-binding protein (Homo sapiens) (Q9C0C2 whole entry): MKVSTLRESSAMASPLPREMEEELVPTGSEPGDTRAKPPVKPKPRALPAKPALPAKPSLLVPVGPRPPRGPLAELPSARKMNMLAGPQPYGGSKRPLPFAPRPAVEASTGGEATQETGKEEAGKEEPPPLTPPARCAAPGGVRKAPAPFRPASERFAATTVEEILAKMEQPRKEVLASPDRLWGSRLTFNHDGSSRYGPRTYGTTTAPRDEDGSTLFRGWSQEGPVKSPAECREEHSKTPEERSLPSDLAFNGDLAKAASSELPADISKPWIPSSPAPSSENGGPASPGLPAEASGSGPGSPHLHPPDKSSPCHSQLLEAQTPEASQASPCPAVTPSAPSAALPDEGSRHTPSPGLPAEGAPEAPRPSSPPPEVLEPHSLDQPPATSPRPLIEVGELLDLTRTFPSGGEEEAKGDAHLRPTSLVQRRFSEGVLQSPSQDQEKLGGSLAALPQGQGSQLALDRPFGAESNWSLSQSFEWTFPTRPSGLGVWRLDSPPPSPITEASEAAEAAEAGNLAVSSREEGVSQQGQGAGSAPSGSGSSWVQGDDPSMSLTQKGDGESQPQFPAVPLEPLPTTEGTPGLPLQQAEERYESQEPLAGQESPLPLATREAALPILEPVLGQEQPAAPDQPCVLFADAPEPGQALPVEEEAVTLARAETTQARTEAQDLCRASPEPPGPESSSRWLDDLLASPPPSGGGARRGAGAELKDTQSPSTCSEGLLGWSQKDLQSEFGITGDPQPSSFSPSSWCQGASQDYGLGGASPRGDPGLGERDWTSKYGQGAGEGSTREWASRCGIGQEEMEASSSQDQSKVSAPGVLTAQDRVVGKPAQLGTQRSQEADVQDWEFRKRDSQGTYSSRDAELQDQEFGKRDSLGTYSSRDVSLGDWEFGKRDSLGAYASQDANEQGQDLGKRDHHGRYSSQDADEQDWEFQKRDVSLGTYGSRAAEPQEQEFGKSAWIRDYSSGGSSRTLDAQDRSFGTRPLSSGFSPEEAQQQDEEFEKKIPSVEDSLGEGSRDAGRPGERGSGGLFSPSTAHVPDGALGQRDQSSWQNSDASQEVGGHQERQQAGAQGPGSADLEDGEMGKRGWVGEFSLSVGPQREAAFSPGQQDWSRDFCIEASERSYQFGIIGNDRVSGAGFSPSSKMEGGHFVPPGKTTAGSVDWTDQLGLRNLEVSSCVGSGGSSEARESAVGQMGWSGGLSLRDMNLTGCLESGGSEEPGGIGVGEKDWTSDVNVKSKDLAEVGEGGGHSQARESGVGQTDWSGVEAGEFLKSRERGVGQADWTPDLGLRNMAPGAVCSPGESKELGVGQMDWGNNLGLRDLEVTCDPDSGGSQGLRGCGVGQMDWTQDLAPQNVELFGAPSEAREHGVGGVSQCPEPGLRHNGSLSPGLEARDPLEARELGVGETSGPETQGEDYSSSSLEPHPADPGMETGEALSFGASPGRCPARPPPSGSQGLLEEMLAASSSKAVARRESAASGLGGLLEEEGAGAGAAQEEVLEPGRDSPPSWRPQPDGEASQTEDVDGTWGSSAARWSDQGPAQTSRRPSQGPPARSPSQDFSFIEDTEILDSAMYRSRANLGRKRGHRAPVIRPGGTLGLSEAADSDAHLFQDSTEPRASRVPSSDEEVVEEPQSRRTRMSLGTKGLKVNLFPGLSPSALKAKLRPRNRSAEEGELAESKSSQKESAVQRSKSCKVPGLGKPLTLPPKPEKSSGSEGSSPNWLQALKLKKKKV

HT-29 [17] = experiment: Inhibition of AXIN-1 protein expression in human HT-29 cells at 1 uM incubated for 72 hrs by Western blot analysis; format: functional, cell-based
HT-29 [18] = experiment: Inhibition of AXIN-2 protein expression in human HT-29 cells at 1 uM incubated for 72 hrs by Western blot analysis; format: functional, cell-based
HT-29 [19] = experiment: Inhibition of beta-actin protein expression in human HT-29 cells at 1 uM incubated for 72 hrs by Western blot analysis; format: functional, cell-based
HT-29 [20] = experiment: Inhibition of pan-AKT protein expression in human HT-29 cells at 1 uM incubated for 72 hrs by Western blot analysis; format: functional, cell-based
HT-29 [21] = experiment: Induction of cell cycle arrest in human HT-29 cells assessed as accumulation of cells at G0/G1 phase at 2 uM incubated for 24 hrs by RNase/PI staining based flow cytometry analysis (reference value: 50.206%); format: functional
HT-29 [22] = experiment: Induction of cell cycle arrest in human HT-29 cells assessed as accumulation of cells at G2/M phase at 2 uM incubated for 24 hrs by RNase/PI staining based flow cytometry analysis (reference value: 23.695 %); format: functional
HT-29 [23] = experiment: Induction of cell cycle arrest in human HT-29 cells assessed as accumulation of cells at subG1 phase at 2 uM incubated for 24 hrs by RNase/PI staining based flow cytometry analysis (reference value: 1.798%); format: functional
HT-29 [24] = experiment: Induction of apoptosis in human HT29 cells assessed as increase in early apoptotic cells at 2 uM incubated for 24 hrs by annexin V/PI staining based flow cytometry analysis; format: functional, cell-based; in short: as §1
HT-29 [25] = experiment: Induction of apoptosis in human HT29 cells assessed as increase in late apoptotic cells at 2 uM incubated for 24 hrs by annexin V/PI staining based flow cytometry analysis; format: functional, cell-based; in short: as §1
HT-29 [26] = experiment: Induction of ROS generation in human HT-29 cells at 2 uM by CM-H2DCFDA fluorescent probe based flow cytometry analysis (reference value: 0.528%); format: functional
HT-29 [27] = experiment: Downregulation of TAB-182 protein expression in human HT-29 cells at 2 uM by immunostaining based confocal microscopic analysis; format: functional, cell-based
[28] = target: Phosphatidylinositol 3-kinase regulatory subunit alpha (Homo sapiens) (UniProt P27986); experiment: Inhibition of PI3K-P85 phosphorylation in human HT-29 cells at 2 uM incubated for 72 hrs by Western blot analysis; format: cell-based
HT-29 [29] = experiment: Inhibition of APC protein expression in human HT-29 cells at 2 uM incubated for 72 hrs by Western blot analysis; format: functional, cell-based
HT-29 [30] = experiment: Inhibition of AXIN-1 protein expression in human HT-29 cells at 2 uM incubated for 72 hrs by Western blot analysis; format: functional, cell-based
HT-29 [31] = experiment: Inhibition of TAB-182 protein expression in human HT-29 cells at 2 uM incubated for 72 hrs by Western blot analysis; format: functional, cell-based
HT-29 [32] = experiment: Inhibition of phosphorylated PI3K-p85 protein expression in human HT-29 cells at 2 uM incubated for 72 hrs by Western blot analysis; format: functional, cell-based
HT-29 [33] = experiment: Inhibition of PI3K-p85 protein expression in human HT-29 cells at 2 uM incubated for 72 hrs by Western blot analysis; format: functional, cell-based

**Q.** With COc1cccc(-n2c(SCCc3c[nH]c4ccccc34)nnc2-c2ccncc2)c1 as the molecule, how does the Activity (HT-29 [1]) read?
**A.** 22.943%

**Q.** What about the Activity (HT-29 [2]) of the same molecule?
**A.** 2.668%

**Q.** And the Activity (HT-29 [3])?
**A.** Active

**Q.** What about the Activity (HT-29 [4]) of the same molecule?
**A.** Active

**Q.** And the Activity (HT-29 [5])?
**A.** Active

**Q.** And the inhibition [6]?
**A.** Active

**Q.** What about the inhibition [7] of the same molecule?
**A.** Active

**Q.** What about the inhibition (HT-29 [8]) of the same molecule?
**A.** Active

**Q.** And the inhibition (HT-29 [9])?
**A.** Active

**Q.** And the inhibition (HT-29 [10])?
**A.** Active

**Q.** Which results are given for COc1ccc(-n2c(SCCc3c[nH]c4ccccc34)nnc2-c2ccncc2)cc1?
**A.** Activity (HT-29 [11]): 9.899%; Activity (HT-29 [12]): 1.225%; Activity (HT-29 [13]): Active; Activity (HT-29 [14]): 15.334%; Activity (HT-29 [15]): Active; inhibition [16]: Active; inhibition (HT-29 [17]): Active; inhibition (HT-29 [18]): Active; inhibition (HT-29 [19]): Active; inhibition (HT-29 [20]): Active

**Q.** What does the source list for Fc1ccccc1-n1c(SCCc2c[nH]c3ccccc23)nnc1-c1ccncc1?
**A.** Activity (HT-29 [21]): 67.66%; Activity (HT-29 [22]): 18.982%; Activity (HT-29 [23]): 0.854%; Activity (HT-29 [24]): Active; Activity (HT-29 [25]): Active; Activity (HT-29 [26]): 1.526%; Activity (HT-29 [27]): Active; inhibition [28]: Active; inhibition (HT-29 [29]): Active; inhibition (HT-29 [30]): Active; inhibition (HT-29 [31]): Active; inhibition (HT-29 [32]): Active; inhibition (HT-29 [33]): Active
